Sampled rows, rich in hits. Any-hit rate of the full collection: about 4%.
FN deposition inh – inhibitors of fibronectin matrix deposition, primary screen, AH1F cells, Alexa488-fibronectin fluorescence, plate reader | AH1F fibroblasts, overnight | inhibition, % at 12.6 µM | hit rate 0.086% among 350,000;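 active = mean inhibition across replicates of 30% or more, regardless of how many single replicates reach that level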;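 also: positive control wells lacked labelled fibronectin entirely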
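Assay system: AH1F fibroblast monolayer, labelled fibronectin deposition. Amount: 10000 cells per well. Also added: labelled fibronectin 24 nM. Compound: single-point pinned compound. Incubation: cell attachment 1 h, compound and FN exposure overnight. Detection: fluorescence after three HBSS washes, excitation 485 nm, emission 525 nm. Read-out: inhibition of fibronectin deposition signal.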
SIRT5 inh – SIRT5 desuccinylase inhibitors, primary screen, biochemical, fluorescence imaging, single point, set 5 | NAD-dependent protein deacylase sirtuin-5, mitochondrial (Homo sapiens), Q9NXA8 | Purified SirT5, succinyl-peptide AMC, trypsin-coupled fluorescence | inhibition, % at 15 µM | hit rate 1.1% among 330,000 | AID 652115, 2013; in the data active = inhibition above about 15%
Target sequence (Q9NXA8 whole entry, looked up): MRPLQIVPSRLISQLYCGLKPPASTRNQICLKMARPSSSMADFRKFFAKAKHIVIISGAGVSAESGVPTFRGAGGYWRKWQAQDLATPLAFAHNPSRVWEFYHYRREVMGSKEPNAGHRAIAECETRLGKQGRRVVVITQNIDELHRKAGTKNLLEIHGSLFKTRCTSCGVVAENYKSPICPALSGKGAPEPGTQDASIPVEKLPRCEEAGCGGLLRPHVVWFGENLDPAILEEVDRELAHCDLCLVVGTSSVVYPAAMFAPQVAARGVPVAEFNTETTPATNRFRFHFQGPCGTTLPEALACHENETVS
FGF22 binding – binders of human FGF22 protein, primary screen, FGF22 synaptogenesis inhibitor project, biophysical, thermal shift, single point | Fibroblast growth factor 22 (Homo sapiens), Q9HCT0 | recombinant FGF22 thermal shift, SYPRO orange fluorescence; percent of sucrose octasulfate shift, DMSO zero | activity (Tm shift, normalised), % at 9.99 µM | hit rate 1.5% among 340,000 | AID 651658, 2012;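 active = mean Tm shift, scaled 0 neutral to 100 positive control, at about 1.3% or above, every replicate too, limit read from the data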
Target sequence (Q9HCT0 whole entry, looked up): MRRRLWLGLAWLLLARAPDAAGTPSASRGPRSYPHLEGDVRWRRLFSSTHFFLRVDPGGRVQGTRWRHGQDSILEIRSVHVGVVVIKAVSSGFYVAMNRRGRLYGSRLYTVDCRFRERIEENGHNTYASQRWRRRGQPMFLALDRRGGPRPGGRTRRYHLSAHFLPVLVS
E-selectin induc – E-selectin induction in HUVECs, primary screen, imaging, HUVEC, immunofluorescence imaging, single point; normalized: neutral wells 0, TNF-alpha wells 100; activation, % at 7.58 µM; P16581; AID 686992, 2013; hit rate 0.37% among 260,000;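 active = mean E-selectin-positive cell signal at least 10% of the positive control, reached in at least 60% of replicates, without over 20% cell loss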
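Test system: HUVEC; input: 3,000 HUVEC/well; measured by: immunofluorescence imaging; read-out: % PE-positive cells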
rRNA inh HTS – reduced GFP signal of wild-type E. coli, primary screen, bacterial rRNA inhibitor project, GFP/RFP fluorescence, OD600, single point; hit rate 1.6% among 350,000; E. coli WT GFP vs humanized-ribosome RFP mutants, 24 h; active compounds read low; DMSO median 0, no signal -100; GFP signal change (wild-type ribosome), % (concentration not given with the values);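 active = significant combined selectivity score with lowered wild-type GFP, culture density cut under 30%, mutant RFP and density less affected; inactive = any of these conditions unmet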
Statin myotox sup – suppressors of statin myotoxicity in C2C12 myotubes, primary screen, cell-based, single point, plate reader | C2C12 myotubes + simvastatin, ATP luminescence, 48 h; scaled: DMSO 0, geranylgeraniol control 100 | rescue of ATP level, % at 7.49 µM | hit rate 0.78% among 330,000;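 active = mean ATP rescue above about 67%, or every replicate alone reaching that limit, limit read from the data, passing the limit was not always enough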;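 also: myotubes were challenged with 10 µM simvastatin during compound exposure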
Numbers without * were called inactive; nt = not tested or not shown; ! = a repeat was not active.

SMILES | FN deposition inh | SIRT5 inh | FGF22 binding | E-selectin induc | rRNA inh HTS | Statin myotox sup
C[C@H](CO)N1C[C@H](C)[C@H](CN(C)C(=O)Nc2cccc3ccccc23)Oc2ccc(NC(=O)CCC(F)(F)F)cc2C1=O | nt | -1 | 0 | 3 | -4 | -26
N#C/C(=N/O)c1nc(-c2ccc(F)cc2)cs1 | 2 | 2 | 0 | 1 | -41* | nt
C[C@H]1CN([C@@H](C)CO)C(=O)Cc2cc(NC(=O)CCN3CCOCC3)ccc2O[C@H]1CN(C)CC1CCCCC1 | nt | 20* | 0 | 0 | 6 | 1
CCSc1nnc(-c2cccnc2)n1-c1ccc(Cl)c(C)c1 | nt | 1 | 0 | nt | -11 | 111*
O=C(CN1C(=O)CCS(=O)(=O)c2ccccc21)NCc1ccccc1 | nt | nt | nt | nt | nt | 72*
C=CCNC(=O)CSc1nc2cc(C(=O)OCC)ccc2n1CC | nt | -1 | 0 | nt | -43* | 18
O=C(CSc1nnnn1C1CC1)Nc1cc(S(=O)(=O)N2CCCC2)ccc1Cl | -3 | 1 | 43* | 0 | 1 | -3
O=C(CC1COc2ccccc2O1)Nc1ccccn1 (centres undefined) | nt | nt | nt | nt | nt | 6
C[C@@H]1CN([C@H](C)CO)C(=O)c2cc(C3=CCCCC3)cnc2O[C@@H]1CN(C)Cc1ccccc1F | 3 | -4 | 0 | 0 | 4 | 115*
Cc1ccc(NC(=S)NN2CCN(C)CC2)c(C)c1 | 5 | -4 | 43* | 0 | 6 | nt
CCCNC(=O)N1CC(=O)N2[C@H](C1)[C@@H](c1ccc(-c3ccccc3)cc1)[C@@H]2CO | nt | nt | nt | nt | 1 | nt
COc1ccccc1NC(=O)CCCCC(=O)Nc1ccccc1OC | 6 | 16* | 0 | nt | 14 | 16
NC(=O)C1CCN(C(=O)c2cnn(-c3ccccc3)c2NC(=O)c2ccco2)CC1 | nt | nt | nt | nt | nt | 98*
O=C1C[C@@H]2c3c(cccc3CN1Cc1ccc(Br)cc1)C[C@@H](O)[C@H]2O | 4 | -5 | 0 | 0 | 7 | 100*
O=C(c1nnsc1S(=O)(=O)c1ccc(Cl)cc1)N1CCOCC1 | 11 | 1 | 1 | nt | 4 | nt
O=C(N[C@H]1CC[C@H](CCn2cc(Cc3ccccc3)nn2)O[C@@H]1CO)c1cnccn1 | nt | -4 | 0 | 0 | 1 | -2
COc1ccc(Oc2coc3c(CN(C)C)c(O)ccc3c2=O)cc1 | 5 | nt | nt | nt | nt | 118*
Cc1cc(C(=O)Nc2cccc3c2O[C@@H](CN(C)Cc2ccccc2)[C@@H](C)CN([C@H](C)CO)C3=O)n(C)n1 | nt | -2 | 0 | 0 | -6 | -20
CC1CC(C)CN(c2oc(Cc3ccccc3)nc2C#N)C1 (centres undefined) | 1 | nt | nt | 1 | nt | nt
COc1ccc(C)cc1S(=O)(=O)N(C)CC(=O)N1CCC(C(N)=O)CC1 | -6 | 0 | 43* | nt | 0 | 2
CCC(=O)Nc1cccc(NC(=O)c2cc3ccccc3o2)c1 | nt | nt | nt | nt | nt | -4
COCCNC(=O)C[C@@H]1CC[C@H]2[C@@H](COC[C@H](O)CN2C(=O)Nc2ccccc2OC)O1 | 0 | 4 | 0 | 0 | -2 | -14
CN(/N=C/c1ccc2c(c1)OCO2)c1nc(N2CCOCC2)nc(N2CCOCC2)n1 | -2 | -6 | 0 | 6 | 29 | nt
CN(CC(=O)Nc1ccc(N2CCOCC2)cc1)CC(=O)Nc1ccccc1C#N | 5 | nt | nt | nt | nt | 95*
CCCCCCN1Cc2ccccc2C1 | nt | nt | nt | nt | nt | 106*
SMILES | FN deposition inh | SIRT5 inh | FGF22 binding | E-selectin induc | rRNA inh HTS | Statin myotox sup
O=C(Cc1c(Cl)cccc1Cl)Nc1cccnc1 | -6 | 0 | 43* | 2 | 4 | nt
CCN(CC)c1ccc(NC(=O)CSc2nc(C)cc(=O)[nH]2)cc1 | -1 | -4 | 0 | -1 | -14* | -6
CN(CC(=O)Nc1ccc(Br)cc1)Cc1ccccc1 | -10 | 1 | 0 | 97* | -18 | 2
CS(=O)(=O)c1ccc(Cl)c(NC(=O)CSc2nnc(C3CC3)n2C2CC2)c1 | -4 | 1 | 1.4* | 4 | -13 | 10
Cc1ccc(S(=O)(=O)N(C)C[C@H]2OCCCC[C@H](C)Oc3ccc(NS(C)(=O)=O)cc3C(=O)N([C@@H](C)CO)C[C@@H]2C)cc1 | 3 | -1 | 0 | 1 | -6 | nt
C[C@H](CO)N1C[C@H](C)[C@H](CN(C)Cc2ccccc2)Oc2c(NC(=O)c3nc4ccccc4s3)cccc2C1=O | nt | 1 | 0 | 0 | -5 | 21
O=C(c1cccs1)N1CCN(C2CCN(Cc3ccccc3)CC2)CC1 | nt | nt | nt | nt | nt | 101*
NC(=O)c1ccccc1N/C=C/C(=O)c1ccco1 | nt | nt | nt | nt | nt | 2
S=C(Nc1ccc(Oc2ccccc2)cc1)N1CCN(c2ccccn2)CC1 | 12 | 0 | 43* | nt | -6 | nt
Cc1noc(C)c1NC(=O)N(C)C[C@H]1OCCCC[C@H](C)Oc2ccc(NS(=O)(=O)c3ccc(Cl)cc3)cc2C(=O)N([C@@H](C)CO)C[C@@H]1C | -5 | 10 | nt | nt | -1 | nt
Cc1cccc2cc(CN(CCCN(C)C)C(=S)NCCc3ccccc3)c(=O)[nH]c12 | 0 | 4 | 0 | 4 | -17* | -2
C[C@H](NC(=O)C[C@H]1C[C@H]2c3cc(NC(=O)C4CCC4)ccc3O[C@H]2[C@@H](CO)O1)c1ccccc1 | -10 | -5 | nt | 0 | -1 | 7
CCS(=O)(=O)c1nc(S(=O)(=O)c2ccc(Cl)cc2)c(NCc2ccccn2)s1 | 8 | -1 | 44* | 2 | 5 | nt
Cc1ccc2cc(C)c3nnc(SCC(=O)c4cccs4)n3c2c1C | 1 | -2 | 0 | -1 | -39* | nt
COC(=O)C[C@H]1C[C@@H]2c3cc(NC(=O)C4CCOCC4)ccc3O[C@@H]2[C@@H](CO)O1 | -9 | 1 | 0 | 0 | 4 | -5
COCC#Cc1ccc2c(c1)O[C@@H](CN(C)C(=O)C1CCC1)[C@@H](C)CN([C@@H](C)CO)S2(=O)=O | nt | 1 | 0 | 0 | -5 | -1
CCCNC(=O)C[C@H]1CC[C@@H]2[C@H](COc3ccc(NC(=O)Cc4cccs4)cc3C(=O)N2C)O1 | -14 | nt | 0 | 0 | 3 | 6
